The source of these data is PubChem BioAssay.

The nature of experiment [1]: reducers of endogenous Her2 protein level, primary screen, SKBR3 breast tumor cells, AlphaScreen, ATP viability (AID 461;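 active = Her2 level under about 52% in both replicate screens, with viability over 70% of control, limit read from the data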;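 as to Her2 level: lower value means less Her2 protein in the cells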;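 as to viability: percent of carrier control wells set as 100% viability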). As to conditions: 18-24 h, measured here: SKBR3 viability, ATP luminescence, at 10 µM. Background: Alpha assays give light when donor and acceptor beads are brought close together.
The target in experiment [2] is Receptor tyrosine-protein kinase erbB-2 (Homo sapiens) (UniProt P04626). The experiment is described as above. As to conditions: 18-24 h, at 10 µM, stronger effect = lower value.
Receptor tyrosine-protein kinase erbB-2 (Homo sapiens), sequence (P04626 whole entry, looked up): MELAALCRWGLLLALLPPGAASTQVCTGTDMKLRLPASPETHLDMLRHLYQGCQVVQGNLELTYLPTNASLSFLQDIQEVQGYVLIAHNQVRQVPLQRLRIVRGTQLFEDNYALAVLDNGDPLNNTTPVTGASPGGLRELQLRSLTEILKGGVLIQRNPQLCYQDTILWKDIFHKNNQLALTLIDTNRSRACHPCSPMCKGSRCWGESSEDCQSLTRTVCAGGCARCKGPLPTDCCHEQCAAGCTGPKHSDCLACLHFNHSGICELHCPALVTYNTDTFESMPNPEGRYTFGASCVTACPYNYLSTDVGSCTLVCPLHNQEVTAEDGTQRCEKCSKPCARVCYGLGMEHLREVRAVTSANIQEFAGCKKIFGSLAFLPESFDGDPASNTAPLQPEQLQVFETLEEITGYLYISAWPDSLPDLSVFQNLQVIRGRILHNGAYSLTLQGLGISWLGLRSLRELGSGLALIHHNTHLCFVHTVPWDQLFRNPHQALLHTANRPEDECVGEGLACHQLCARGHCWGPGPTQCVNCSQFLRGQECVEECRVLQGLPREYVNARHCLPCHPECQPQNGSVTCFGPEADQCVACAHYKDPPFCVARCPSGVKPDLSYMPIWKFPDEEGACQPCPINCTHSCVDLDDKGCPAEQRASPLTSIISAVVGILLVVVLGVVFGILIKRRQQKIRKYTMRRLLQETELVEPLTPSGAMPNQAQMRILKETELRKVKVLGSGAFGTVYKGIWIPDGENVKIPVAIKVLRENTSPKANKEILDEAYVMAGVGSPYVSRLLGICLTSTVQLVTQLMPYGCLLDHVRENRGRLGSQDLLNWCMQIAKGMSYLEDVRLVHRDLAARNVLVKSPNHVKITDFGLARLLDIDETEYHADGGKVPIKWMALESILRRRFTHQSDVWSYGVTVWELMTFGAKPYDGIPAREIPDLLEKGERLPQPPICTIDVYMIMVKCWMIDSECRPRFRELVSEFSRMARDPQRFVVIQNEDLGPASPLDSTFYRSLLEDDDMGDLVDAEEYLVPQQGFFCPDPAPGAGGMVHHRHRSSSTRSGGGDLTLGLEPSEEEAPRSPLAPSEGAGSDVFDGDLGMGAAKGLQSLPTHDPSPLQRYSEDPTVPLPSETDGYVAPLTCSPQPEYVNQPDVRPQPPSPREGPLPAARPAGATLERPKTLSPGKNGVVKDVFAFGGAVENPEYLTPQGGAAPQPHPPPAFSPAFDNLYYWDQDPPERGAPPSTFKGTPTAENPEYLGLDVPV
Experiment [3] in a line: SK-BR-3 cell growth inhibitors, pilot screen, 24 h, human (AID 572;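 active = viability at or below 10% of carrier control in both of two separate runs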;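 also: compound exposure lasted between 18 and 24 h rather than exactly 24 h; 100% = carrier-treated control wells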). As to conditions: SK-BR-3 viability, CellTiter-Glo luminescence, at 10 µM, stronger effect = lower value. For orientation: Cellular ATP, detected with luciferase, serves as a proxy for viable cell number.
A short description of experiment [4]: HUVEC growth inhibition – cell-based, human, primary screen (AID 575;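 active = viability at or below 30% in both replicate assays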;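 also: 100% = median of untreated cell wells with 0.1% DMSO on each plate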). The conditions noted are these: HUVEC proliferation, CellTiter-Glo luminescence, 72 h; at 10 µM; stronger effect = lower value. A digest of the protocol:
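system = HUVEC primary cells | amount = 1250 cells/well | buffer or medium = supplemented EBM, 2% fetal bovine serum | dosing = single-point 10 µM, DMSO 0.1% final | times = 72 h compound incubation | detection = CTG luminescence | read-out = % viability relative to median vehicle-well signal on each plate | control set = vehicle and MePR control wells | format = collagen-coated 384-well format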

Experiment [5] can be described thus: growth inhibitors of H69AR lung tumor, primary screen, human, duplicate replicates (AID 580;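 active = viability at or under a set limit in both replicates, limit being median viability minus 3 SD, cut at about 48% in these data, passing the limit was not always enough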;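 also: 100% = mean luminescence of untreated wells and 0% = no signal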). The conditions noted are these: H69AR lung tumor cells viability, ATP luminescence, 72 h; at 10 µM; stronger effect = lower value.
A short description of experiment [6]: reversal of MRP1-mediated doxorubicin resistance, pilot screen, H69AR cells, doxorubicin co-treatment (AID 601). The conditions noted are these: CellTiter-Glo, 72 h, at 10 µM; for differential viability (reversal): stronger effect = higher value.
Experiment [7] in a line: 384-well plate pilot, post-Golgi transport modulator project, inhibition of yeast transport mutant growth (AID 636; in the data active = inhibition above about 31%). The conditions noted are these: absorbance 615 nm, about 18 h, stronger effect = higher value.
Experiment [8] can be described thus: growth suppression of yeast trafficking mutant, preliminary HTS, modulators of trafficking downstream of Golgi apparatus project, 1536-format plate, OD 615 nm (AID 637; in the data active = inhibition above about 30%). The conditions noted are these: yeast transport mutant growth, absorbance 615 nm, 18 h; stronger effect = higher value.
Setting [9] is: H69AR cells + 2 uM doxorubicin, measured here: viability with 2 uM doxorubicin, stronger effect = lower value.
Setting [10] is: H69AR cells, compound alone cytotoxicity.

The source made the active and inactive calls.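 The calls were made as follows, unless noted: active = viability loss from added drug above about 55%, and viability with drug at most 40%, in both replicates (limit read from the data, passing the limit was not always enough); inconclusive = both conditions met in only one replicate; inactive = neither replicate meets both conditions.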

One may read the viability as a read-out of living cells in per cent, often relative to untreated cells. For orientation: inhibition means the drop in the measured response relative to a control, in per cent.

On to `O=C(CCn1c(=S)[nH]c2ccccc2c1=O)NCC1CCCO1` (stereo not given), for which the viability in experiment [1] is 118%; in experiment [3] it was 118% (inactive); in experiment [4] it was 111% (inactive); in experiment [5] it was 98.2% (inactive); in experiment [6] (setting [9]), 92.2%; in experiment [6] (setting [10]), 98.2%. Also, the Her2 level in experiment [2] was 100% (inactive). Moreover, in experiment [6] (H69AR cells + 2 uM doxorubicin), the differential viability (reversal) is 6.03% (inactive). For the same compound, the inhibition in experiment [7] was -6.13% (inactive); in experiment [8] it was 0.66% (inactive).
Turning to `COc1ccc(N(C(=O)c2ccco2)C(C(=O)NC2CCCC2)c2ccc(N(C)C)cc2)cc1OC` (stereo not given), the viability in experiment [1] was 100%; in experiment [3], 100% (inactive); in experiment [4], 91.2% (inactive); in experiment [5] it was 90% (inactive); in experiment [6] (setting [9]), 105%; in experiment [6] (setting [10]) it was 90%. Moreover, the Her2 level in experiment [2] was 123% (inactive). The differential viability (reversal) in experiment [6] (H69AR cells + 2 uM doxorubicin) was -14.6% (inactive). For the same compound, the inhibition in experiment [7] was -1.3% (inactive); in experiment [8], -8.5% (inactive).
On to `COc1ccc(-n2ncc3c(NCCCN4CCOCC4)ncnc32)cc1`, for which the viability in experiment [1] is 102%; in experiment [3], 102% (inactive); in experiment [4], 103% (inactive); in experiment [5], 109% (inactive); in experiment [6] (setting [9]), 104%; in experiment [6] (setting [10]), 109%. For the same compound, the Her2 level in experiment [2] is 102% (inactive). Besides, the differential viability (reversal) in experiment [6] (H69AR cells + 2 uM doxorubicin) was 4.54% (inactive). Besides, the values for the inhibition in experiment [7] and in experiment [8] were -6.13% (inactive) and 7.87% (inactive), respectively.
As to `CCOc1ncccc1C(=O)OCC(=O)N1CC(=O)Nc2ccccc21`, the viability in experiment [1] was 87%; in experiment [3] it was 87% (inactive); in experiment [4] it was 100% (inactive); in experiment [5], 99.7% (inactive); in experiment [6] (setting [9]), 97.7%; in experiment [6] (setting [10]), 99.7%. Further, the Her2 level in experiment [2] was 97% (inactive). Besides, in experiment [6] (H69AR cells + 2 uM doxorubicin), the differential viability (reversal) is 2.01% (inactive). Moreover, the results for the inhibition in experiment [7] and in experiment [8] were -0.78% (inactive) and -4.92% (inactive), respectively.
For the compound `Cc1ccc(NC2c3ncccc3C(=O)N2C2CCCCC2)cc1C` (stereo not given), the viability is 98.5% in experiment [1]; 98.5% (inactive) in experiment [3]; 91.7% (inactive) in experiment [4]; 92.7% (inactive) in experiment [5]; 97% in experiment [6] (setting [9]); 92.7% in experiment [6] (setting [10]). The Her2 level in experiment [2] is 94.5% (inactive). Besides, the differential viability (reversal) in experiment [6] (H69AR cells + 2 uM doxorubicin) was -4.25% (inactive). Further, the results for the inhibition in experiment [7] and in experiment [8] were -3.78% (inactive) and 11.5% (inactive), respectively.
`CCN1CCN(c2ncc(C(=O)N3CCN(c4ccccc4OC)CC3)c3ccccc23)CC1`: the viability in experiment [1] is 81%; in experiment [3], 81% (inactive); in experiment [4], 98.8% (inactive); in experiment [5] it was 101% (inactive); in experiment [6] (setting [9]), 86.7%; in experiment [6] (setting [10]), 101%. Moreover, the Her2 level in experiment [2] was 87.5% (inactive). The differential viability (reversal) in experiment [6] (H69AR cells + 2 uM doxorubicin) was 14.7% (inactive). Besides, the inhibition in experiment [7] was -5.68% (inactive); in experiment [8] it was -1.8% (inactive).
As for `Cc1ccc(OCCC(=O)OCC(=O)C(C)(C)C)cc1`, the viability in experiment [1] was 81.5%; in experiment [3] it was 81.5% (inactive); in experiment [4], 94.2% (inactive); in experiment [5] it was 92.8% (inactive); in experiment [6] (setting [9]), 85%; in experiment [6] (setting [10]), 92.8%. In addition, the Her2 level in experiment [2] is 92.5% (inactive). Moreover, the differential viability (reversal) in experiment [6] (H69AR cells + 2 uM doxorubicin) was 7.79% (inactive). The inhibition was 0.26% (inactive) in experiment [7] and -3.67% (inactive) in experiment [8].
On to `Cn1c(=O)c(-c2ccccc2)nn2c3ccccc3nc12`, for which the viability in experiment [1] is 82.5%; in experiment [3], 82.5% (inactive); in experiment [4], 90.8% (inactive); in experiment [5] it was 90.8% (inactive); in experiment [6] (setting [9]), 91.6%; in experiment [6] (setting [10]), 90.8%. In experiment [2], the Her2 level was 63.5% (inactive). Moreover, the differential viability (reversal) in experiment [6] (H69AR cells + 2 uM doxorubicin) is -0.73% (inactive). Further, the values for the inhibition in experiment [7] and in experiment [8] were -7.03% (inactive) and 3% (inactive), respectively.
On to `CCCNC(=O)c1ccccc1C(=O)NCCC`, for which the viability is 93.5% in experiment [1]; 93.5% (inactive) in experiment [3]; 103% (inactive) in experiment [4]; 90.5% (inactive) in experiment [5]; 95.5% in experiment [6] (setting [9]); 90.5% in experiment [6] (setting [10]). In experiment [2], the Her2 level is 88.5% (inactive). In experiment [6] (H69AR cells + 2 uM doxorubicin), the differential viability (reversal) was -4.96% (inactive). For the same compound, the inhibition was 4.16% (inactive) in experiment [7] and 18.9% (inactive) in experiment [8].
Consider `O=C(NC1CCCc2ccccc21)C1CCN(S(=O)(=O)c2cnc[nH]2)CC1` (stereo not given), for which the viability in experiment [1] was 104%; in experiment [3] it was 104% (inactive); in experiment [4] it was 102% (inactive); in experiment [5] it was 94.8% (inactive); in experiment [6] (setting [9]), 106%; in experiment [6] (setting [10]), 94.8%. For the same compound, the Her2 level in experiment [2] was 100% (inactive). Further, the differential viability (reversal) in experiment [6] (H69AR cells + 2 uM doxorubicin) is -11.3% (inactive). Moreover, the inhibition in experiment [7] is -0.79% (inactive); in experiment [8], -3.87% (inactive).
For `COc1ccc(/C(O)=C2/C(=O)C(=O)N(CC3CCCO3)C2c2cccc(OC)c2)cc1` (stereo not given), the viability in experiment [1] is 106%; in experiment [3], 106% (inactive); in experiment [4] it was 81.9% (inactive); in experiment [5], 94.2% (inactive); in experiment [6] (setting [9]) it was 86.5%; in experiment [6] (setting [10]), 94.2%. The Her2 level in experiment [2] was 87.5% (inactive). Moreover, the differential viability (reversal) in experiment [6] (H69AR cells + 2 uM doxorubicin) is 7.73% (inactive). In addition, the inhibition in experiment [7] is -4.93% (inactive); in experiment [8], 2.3% (inactive).
With `CC1=C/C(=C/N(C)c2ccccc2)C(=O)S1`, the viability in experiment [1] is 109%; in experiment [3], 109% (inactive); in experiment [4] it was 79.7% (inactive); in experiment [5], 89.3% (inactive); in experiment [6] (setting [9]) it was 85.2%; in experiment [6] (setting [10]), 89.3%. Also, the Her2 level in experiment [2] was 94% (inactive). Also, in experiment [6] (H69AR cells + 2 uM doxorubicin), the differential viability (reversal) is 4.12% (inactive). The inhibition in experiment [7] is 0.41% (inactive); in experiment [8] it was -3.49% (inactive).
As for `Cc1cc(NC(=O)CCC(=O)N(CCc2ccccc2)C(C(=O)NC2CCCC2)c2ccco2)no1` (stereo not given), the viability was 85.5% in experiment [1]; 85.5% (inactive) in experiment [3]; 79.2% (inactive) in experiment [4]; 99.2% (inactive) in experiment [5]; 95.1% in experiment [6] (setting [9]); 99.2% in experiment [6] (setting [10]). Further, in experiment [2], the Her2 level is 99% (inactive). Besides, in experiment [6] (H69AR cells + 2 uM doxorubicin), the differential viability (reversal) was 4.1% (inactive). The inhibition in experiment [7] was 1.47% (inactive); in experiment [8], -2.13% (inactive).
For the compound `CCOC(=O)c1[nH]cc(-c2ccccc2)c1N1CCOCC1`, the viability was 92.5% in experiment [1]; 92.5% (inactive) in experiment [3]; 98% (inactive) in experiment [4]; 94.7% (inactive) in experiment [5]; 85.5% in experiment [6] (setting [9]); 94.7% in experiment [6] (setting [10]). Also, the Her2 level in experiment [2] is 89.5% (inactive). Further, the differential viability (reversal) in experiment [6] (H69AR cells + 2 uM doxorubicin) is 9.26% (inactive). Moreover, the inhibition in experiment [7] is -2.5% (inactive); in experiment [8], 0.55% (inactive).
